Active and inactive are the calls of the source. No cut-off for these calls is given here.
Key:
[1] = target: T1, Delta-type opioid receptor (Homo sapiens, UniProt P41143); assay: Displacement of [3H]-DPN from recombinant human delta opioid receptor expressed in CHO-K1 cell membranes by radioligand binding assay
Procedure, shortened: (§1)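 Membranes from CHO-K1 cells stably transfected with human recombinant μ or δ receptor, or guinea pig κ receptor; competition with [3H]-DPN radioligand; affinity reported as pKi.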

[2] = Half life in rat liver microsomes at 15 uM; type: ADME, Microsome
[3] = target: T2, Mu-type opioid receptor (Homo sapiens, UniProt P35372); assay: Antagonist activity at human recombinant mu opioid receptor expressed in CHO-K1 cell membranes assessed as intrinsic activity at 10 pM to 20 uM incubated for 30 mins in presence of Eu-GTP by DELFIA GTP binding assay relative to DAMGO
T2 sequence (P35372 whole entry): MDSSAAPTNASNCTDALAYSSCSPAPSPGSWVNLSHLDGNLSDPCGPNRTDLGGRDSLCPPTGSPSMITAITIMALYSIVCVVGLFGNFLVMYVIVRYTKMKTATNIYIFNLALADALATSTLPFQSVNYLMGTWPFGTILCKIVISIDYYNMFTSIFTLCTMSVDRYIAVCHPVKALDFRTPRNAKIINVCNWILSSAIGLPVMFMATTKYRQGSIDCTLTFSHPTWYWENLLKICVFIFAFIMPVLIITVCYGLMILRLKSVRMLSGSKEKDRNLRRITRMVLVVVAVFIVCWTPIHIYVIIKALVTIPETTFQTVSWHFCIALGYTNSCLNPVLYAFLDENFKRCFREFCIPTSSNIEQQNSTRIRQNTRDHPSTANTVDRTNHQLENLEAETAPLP

[4] = target: T2, Mu-type opioid receptor; assay: Displacement of [3H]-DPN from recombinant human mu opioid receptor expressed in CHO-K1 cell membranes by radioligand binding assay; procedure, shortened: as §1
[5] = target: T3, Kappa-type opioid receptor (Cavia porcellus, UniProt P41144); assay: Displacement of [3H]-DPN from guinea pig kappa opioid receptor expressed in CHO-K1 cell membranes by radioligand binding assay; procedure, shortened: as §1
T3 sequence (P41144 whole entry): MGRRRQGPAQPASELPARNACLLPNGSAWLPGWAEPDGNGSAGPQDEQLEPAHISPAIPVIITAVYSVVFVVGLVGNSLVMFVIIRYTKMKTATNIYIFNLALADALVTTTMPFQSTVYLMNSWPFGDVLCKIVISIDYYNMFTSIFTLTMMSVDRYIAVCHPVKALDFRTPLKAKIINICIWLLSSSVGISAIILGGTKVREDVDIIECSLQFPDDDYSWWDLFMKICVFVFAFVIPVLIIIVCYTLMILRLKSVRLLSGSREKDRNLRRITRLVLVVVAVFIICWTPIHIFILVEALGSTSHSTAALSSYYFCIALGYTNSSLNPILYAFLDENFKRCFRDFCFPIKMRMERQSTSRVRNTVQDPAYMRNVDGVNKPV

[6] = Permeability coefficient, Kp in human Caco2 cells; type: ADME, cell-based; details: Caco-2, read-out: Kp
[7] = species: Mus musculus; assay: Peripheral selectivity index, ratio of ID50 for inhibition of morphine-induced delays in gastric emptying in ICR mouse to ID50 for inhibition of morphine-induced delays in intestinal transit in ICR mouse; type: functional
[8] = Half life in rat liver microsomes at 3 uM; type: ADME, Microsome
[9] = species: Mus musculus; assay: Peripheral selectivity index, ratio of ID50 for inhibition of morphine-induced antinociceptive activity in ICR mouse to ID50 for inhibition of morphine-induced delays in intestinal transit in ICR mouse; type: functional
Procedure, shortened: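 Mice were dosed orally with antagonist at several doses and challenged with morphine. ID50 values were taken from dose-dependent reversal of morphine-induced hot plate antinociception (CNS) and of morphine-induced delay in intestinal transit (peripheral). The index is the hot plate ID50 divided by the intestinal transit ID50.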

[10] = Oral bioavailability in Sprague-Dawley rat at 10 mg/kg administered via gavage; type: ADME, organism-based; details: in vivo
[11] = AUC(0 to t) in Sprague-Dawley rat at 10 mg/kg, po administered via gavage; type: ADME, organism-based; details: in vivo
[12] = Half life in dog liver microsomes at 3 uM; type: ADME, Canis lupus familiaris, Microsome
[13] = test system: Mus musculus; assay: Inhibition of morphine-induced delays in gastric emptying in po dosed ICR mouse administered via gavage pretreated with compound and 30 mins later injected with morphine followed 5 mins later by ingestion of test meal and measured after 60 mins; type: functional; details: for ED50: read-out: ID50 (the source's name)
Procedure, shortened: (§2)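 Mice dosed orally; reversal of morphine-induced delay in intestinal transit, delay in gastric emptying, or hot plate antinociception measured; dose-dependent responses fitted to give ID50 in mg/kg.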

[14] = Half life in human liver microsomes at 3 uM; type: ADME, Microsome
[15] = test system: Mus musculus; assay: Inhibition of morphine-induced delays in intestinal transit in po dosed ICR mouse administered via gavage pretreated with compound and 30 mins later injected with morphine followed 5 mins later by ingestion of test meal and measured after 60 mins; type: functional; details: for ED50: read-out: ID50 (the source's name); procedure, shortened: as §2
[16] = test system: Mus musculus; assay: Inhibition of morphine-induced antinociceptive activity in po dosed ICR mouse administered via gavage pretreated with compound and 30 mins later injected with morphine and measured after 30 mins by hot plate test; type: functional; details: for ED50: read-out: ID50 (the source's name); procedure, shortened: as §2
[17] = Oral bioavailability in human; type: ADME, organism-based; details: in vivo
[18] = Cmax in Sprague-Dawley rat at 10 mg/kg, po administered via gavage; type: ADME, organism-based; parameters: dose 10 mg/kg, route oral; details: in vivo
[19] = Oral bioavailability in Sprague-Dawley rat at 5 mg/kg administered via gavage; type: ADME, organism-based; details: in vivo
[20] = test system: Rattus norvegicus; assay: Reversal of castor oil-induced diarrhea in po dosed Sprague-Dawley rat po administered with compound and loperamide at 45 mins and 15 mins prior to castor oil administration and measured after 2 hrs; type: functional; details: read-out: ID50 (the source's name)
[21] = test system: Rattus norvegicus; assay: Reversal of morphine-induced antinociception in Sprague-Dawley rat at >60 mg/kg, po pretreated for 30 mins followed by morphine injection and measured after 60 mins by hot plate test; type: functional, organism-based
[22] = Oral bioavailability in fasted female Beagle dog; type: ADME, organism-based, Canis lupus familiaris; details: in vivo
[23] = target: T1, Delta-type opioid receptor; assay: Antagonist activity at human recombinant delta opioid receptor expressed in CHO-K1 cell membrane assessed as inhibition of DPDPE-induced [35S]-GTPgammaS binding incubated for 30 mins by time resolved fluorescence assay
[24] = test system: Canis familiaris; assay: Inhibition of loperamide-induced gastrointestinal contraction in Beagle dog at 3 mg/kg, po incubated with compound followed 15 mins later by treated with loperamide and measured for 30 mins; type: functional, organism-based; details: Canis lupus familiaris
[25] = test system: Canis familiaris; assay: Reversal of morphine-induced antinociception in Beagle dog at 3 mg/kg, po treated with compound prior to morphine challenge measured after 15 to 45 mins by hot plate test; type: functional, organism-based; details: Canis lupus familiaris
[26] = test system: Canis familiaris; assay: Reversal of morphine-induced sedation in Beagle dog at 3 mg/kg, po administered with compound prior to morphine challenge and measured up to 120 mins post-mophine administration; type: functional, organism-based; details: Canis lupus familiaris
[27] = Half life in Sprague-Dawley rat at 5 mg/kg, po administered via gavage; type: ADME, organism-based; details: in vivo
[28] = species: Mesocricetus auratus; assay: Antagonist activity at delta opiod receptor in golden syrian hamster vas deferens assessed as inhibition of electric field stimulated tissue contraction incubated for 15 mins in presence of […]
[29] = Oral bioavailability in fasted male Beagle dog; type: ADME, organism-based, Canis lupus familiaris; details: in vivo
[30] = Drug uptake in rat cerebrospinal fluid at 20 mg/kg, po; type: ADME, organism-based; details: in vivo
Procedure, shortened: (§3)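 Rats given 20 mg/kg orally; CSF, brain and plasma concentrations measured to estimate CNS penetration.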

[31] = target: Mu-type opioid receptor (Cavia porcellus, UniProt P97266); assay: Antagonist activity at mu opioid receptor in guinea pig ileum assessed as inhibition of electric field stimulated contractions incubated for 15 mins in presence of endomorphin-1; type: tissue-based; details: read-out: pA2 (converted)
Sequence of Mu-type opioid receptor (Cavia porcellus, UniProt P97266) (P97266 whole entry): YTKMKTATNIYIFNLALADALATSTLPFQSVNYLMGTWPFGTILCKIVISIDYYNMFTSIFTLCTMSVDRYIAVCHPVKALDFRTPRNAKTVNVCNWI

[32] = Efflux ratio of permeability in human Caco2 cells; type: ADME, cell-based; details: Caco-2
[33] = target: T2, Mu-type opioid receptor; assay: Antagonist activity at human recombinant mu opioid receptor expressed in CHO-K1 cell membrane assessed as inhibition of DAMGO-induced GTP binding incubated for 30 mins in presence of Eu-GTP by DELFIA GTP binding assay
[34] = AUC(0 to t) in Sprague-Dawley rat at 5 mg/kg, po administered via gavage; type: ADME, organism-based; details: in vivo
[35] = Cmax in Sprague-Dawley rat at 5 mg/kg, po administered via gavage; type: ADME, organism-based; parameters: dose 5 mg/kg, route oral; details: in vivo
[36] = target: T3, Kappa-type opioid receptor; assay: Antagonist activity at kappa opioid receptor in guinea pig ileum assessed as inhibition of electric field stimulated tissue contraction incubated for 15 mins in presence of U69593; type: tissue-based; details: read-out: pA2 (converted)
[37] = Drug uptake in rat brain at 20 mg/kg, po; type: ADME, organism-based; details: in vivo; procedure, shortened: as §3
[38] = Protein binding in human plasma; type: ADME, cell-free; details: read-out: PPB
[39] = test system: Rattus norvegicus; assay: Reversal of loperamide-induced delay in gastric emptying in po dosed Sprague-Dawley rat administered with compound and loperamide at 35 mins and 5 mins prior to test meal respectively measured after 60 mins; type: functional; details: read-out: ID50 (the source's name)
[40] = target: Kappa-type opioid receptor (Cavia porcellus) (UniProt P41144); assay: Antagonist activity at guinea pig recombinant kappa opioid receptor expressed in CHO-K1 cell membrane assessed as inhibition of U69593-induced [35S]-GTPgammaS binding incubated for 30 mins by time resolved fluorescence assay
Sequence of Kappa-type opioid receptor (Cavia porcellus) (P41144 whole entry): as the sequence (P41144 whole entry) above

[41] = test system: MDR1; assay: Efflux ratio of permeability in dog MDCK-MDR1 cells; type: ADME, cell-based, Canis lupus familiaris
[42] = test system: Mus musculus; assay: Inhibition of morphine-dependent CNS-mediated withdrawal response in Swiss Webster mouse at 30 mg/kg, po after 60 mins; type: functional, organism-based
[43] = Cmax in Sprague-Dawley rat at 100 mg/kg, po administered via gavage; type: ADME, organism-based; parameters: dose 100 mg/kg, route oral; details: in vivo
[44] = Oral bioavailability in Sprague-Dawley rat at 100 mg/kg administered via gavage; type: ADME, organism-based; details: in vivo
[45] = AUC(0 to t) in Sprague-Dawley rat at 100 mg/kg, po administered via gavage; type: ADME, organism-based; details: in vivo
[46] = Half life in Sprague-Dawley rat at 100 mg/kg, po administered via gavage; type: ADME, organism-based; details: in vivo
Procedure, shortened: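 Male Sprague–Dawley rats received 100 mg/kg by oral gavage, with n = 3. Plasma half-life was taken from the pharmacokinetic profile alongside Cmax, AUC(0–t) and oral bioavailability.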

T1 sequence (P41143 whole entry): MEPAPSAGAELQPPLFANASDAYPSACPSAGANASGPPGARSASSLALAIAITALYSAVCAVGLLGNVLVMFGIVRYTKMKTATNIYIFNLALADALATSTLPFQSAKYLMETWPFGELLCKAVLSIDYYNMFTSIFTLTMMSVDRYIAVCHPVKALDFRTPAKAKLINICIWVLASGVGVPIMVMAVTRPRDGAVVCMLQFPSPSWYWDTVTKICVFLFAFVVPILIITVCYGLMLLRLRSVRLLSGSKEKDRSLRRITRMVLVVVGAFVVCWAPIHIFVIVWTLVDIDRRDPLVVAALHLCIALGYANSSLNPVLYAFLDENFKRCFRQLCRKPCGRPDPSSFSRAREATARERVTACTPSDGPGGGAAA

NC(=O)c1cccc([C@H]2C[C@H]3CC[C@@H](C2)N3CCN(CC2CCCCC2)C(=O)C(F)(F)F)c1
Ki [1]: 10 nM | half-life at 15 µM [2]: 3 min | Intrinsic activity [3]: 9% | Ki [4]: 0.794 nM | Ki [5]: 1 nM

C[C@H]1CN(C[C@H](Cc2ccccc2)C(=O)NCC(=O)O)CC[C@H]1c1cccc(O)c1
Papp [6]: 3 ×10⁻⁶ cm/s | Ki [1]: 5.01 nM | Selectivity Index [7]: >33 | half-life at 3 µM [8]: > 90 min | Selectivity Index [9]: >8 | bioavailability [10]: 0.1% | AUC(0-t) [11]: 2 ng·h/mL | half-life at 3 µM [12]: > 90 min | ED50 [13]: 0.6 mg/kg | half-life at 3 µM [14]: > 90 min | ED50 [15]: 2.5 mg/kg | ED50 [16]: > 20 mg/kg | Intrinsic activity [3]: -7% | bioavailability [17]: 6% | Ki [4]: 0.316 nM | Cmax [18]: 10 ng/mL | Ki [5]: 5.01 nM

NC(=O)c1cccc([C@H]2C[C@H]3CC[C@@H](C2)N3CCN(CC2CCCCC2)C(=O)[C@@H](O)CO)c1.O=S(=O)(O)O [AXELOPRAN SULFATE]
bioavailability [19]: 27% | ED50 [20]: 0.01 mg/kg | inhibition [21]: Active | Papp [6]: 5 ×10⁻⁶ cm/s | bioavailability [22]: 29% | Ki [1]: 1.58 nM | pKb [23]: 8.8 | inhibition [24]: Active | Selectivity Index [7]: 161 | half-life at 3 µM [8]: 87 min | Selectivity Index [9]: 40 | half-life at 3 µM [12]: 27 min | inhibition [25]: Active | inhibition [13]: Dose-dependent effect | ED50 [13]: 0.087 mg/kg | inhibition [26]: Active | half-life [27]: 78 min | half-life at 3 µM [14]: 90 min | pKb [28]: 8.4 | inhibition [15]: Dose-dependent effect | ED50 [15]: 0.35 mg/kg | bioavailability [29]: 45% | Drug uptake [30]: < 2% | Kb [31]: 0.0794 nM | efflux ratio [32]: 10 | pKb [33]: 9.6 | AUC(0-t) [34]: 470 ng·h/mL | inhibition [16]: Dose-dependent effect | ED50 [16]: 14 mg/kg | Intrinsic activity [3]: -3% | Cmax [35]: 210 ng/mL | Kb [36]: 1.58 nM | Ki [4]: 0.158 nM | Drug uptake [37]: < 2% | fraction unbound [38]: 0.7 to 0.77 | ED50 [39]: 0.24 mg/kg | pKb [40]: 9.5 | efflux ratio [41]: 24 | inhibition [42]: inactive | Ki [5]: 0.126 nM

C[N+]1(CC2CC2)CC[C@]23c4c5ccc(O)c4O[C@H]2C(=O)CC[C@@]3(O)[C@H]1C5.[Br-] (some centres not stated) [METHYLNALTREXONE BROMIDE]
Papp [6]: 2 ×10⁻⁶ cm/s | Cmax [43]: 570 ng/mL | half-life at 3 µM [8]: > 90 min | half-life at 3 µM [12]: > 90 min | ED50 [13]: 25 mg/kg | half-life at 3 µM [14]: > 90 min | ED50 [15]: 67 mg/kg | bioavailability [44]: 2.6% | AUC(0-t) [45]: 490 ng·h/mL | Intrinsic activity [3]: 19% | bioavailability [17]: < 1% | half-life [46]: 168 min

NC(=O)c1cccc([C@H]2C[C@H]3CC[C@@H](C2)N3CCNCC2CCCCC2)c1
Ki [1]: 6.31 nM | half-life at 15 µM [2]: 42 min | Intrinsic activity [3]: 12% | Ki [4]: 0.251 nM | Ki [5]: 0.158 nM

NC(=O)c1cccc([C@H]2C[C@H]3CC[C@@H](C2)N3CCN(CCCc2ccccc2)C(=O)CO)c1
Papp [6]: 26 ×10⁻⁶ cm/s | Ki [1]: 31.6 nM | half-life at 15 µM [2]: 32 min | Intrinsic activity [3]: -13% | Ki [4]: 0.794 nM | Ki [5]: 0.501 nM

C[C@H]1CN(C[C@H](Cc2ccccc2)C(=O)O)CC[C@@]1(C)c1cccc(O)c1
bioavailability [19]: 53% | Papp [6]: 5 ×10⁻⁶ cm/s | Ki [1]: 15.8 nM | Selectivity Index [7]: 41 | half-life at 3 µM [8]: > 90 min | Selectivity Index [9]: 17 | half-life at 3 µM [12]: > 90 min | ED50 [13]: 0.027 mg/kg | half-life [27]: 222 min | half-life at 3 µM [14]: > 90 min | ED50 [15]: 0.064 mg/kg | AUC(0-t) [34]: 1200 ng·h/mL | ED50 [16]: 1.1 mg/kg | Intrinsic activity [3]: -8% | Cmax [35]: 710 ng/mL | Ki [4]: 0.316 nM | Ki [5]: 25.1 nM
